# The M2OR odorant receptor database
# Key:
# Settings in all cases: stereoisomer not certain
# [1] = target: T1, Or1m1 (Mus musculus) (UniProt Q8VFM9)
# T1 sequence (whole entry): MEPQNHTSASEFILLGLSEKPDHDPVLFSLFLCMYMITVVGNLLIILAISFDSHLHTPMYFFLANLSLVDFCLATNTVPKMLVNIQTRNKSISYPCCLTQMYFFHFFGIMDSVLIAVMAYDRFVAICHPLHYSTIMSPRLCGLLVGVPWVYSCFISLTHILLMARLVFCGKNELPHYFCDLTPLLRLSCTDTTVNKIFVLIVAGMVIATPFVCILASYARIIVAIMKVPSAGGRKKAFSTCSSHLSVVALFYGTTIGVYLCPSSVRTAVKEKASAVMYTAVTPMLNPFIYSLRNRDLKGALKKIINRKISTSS
# Summary of the method: (§1)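 Assay methods differ from source to source, frequently being transient luciferase assays in mammalian cell lines. For each receptor–molecule pair, the label responsive (active) applies when the original authors judged the measured signal statistically different from baseline, and non-responsive (inactive) applies otherwise.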
# [2] = target: T2, Or2c1 (Mus musculus) (UniProt P23275)
# T2 sequence (whole entry): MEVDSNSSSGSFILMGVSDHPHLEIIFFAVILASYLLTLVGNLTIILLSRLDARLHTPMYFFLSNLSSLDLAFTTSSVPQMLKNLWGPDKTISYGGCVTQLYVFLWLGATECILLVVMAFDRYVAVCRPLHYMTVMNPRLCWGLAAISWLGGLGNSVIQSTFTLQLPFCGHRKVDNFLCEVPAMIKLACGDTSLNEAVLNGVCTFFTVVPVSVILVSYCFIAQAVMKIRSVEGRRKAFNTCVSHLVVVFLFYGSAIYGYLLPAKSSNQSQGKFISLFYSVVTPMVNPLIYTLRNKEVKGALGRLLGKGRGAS
# Summary of the method: as §1
# [3] = target: T3, Or5ar1 (Mus musculus) (UniProt Q8VGS3)
# T3 sequence (whole entry): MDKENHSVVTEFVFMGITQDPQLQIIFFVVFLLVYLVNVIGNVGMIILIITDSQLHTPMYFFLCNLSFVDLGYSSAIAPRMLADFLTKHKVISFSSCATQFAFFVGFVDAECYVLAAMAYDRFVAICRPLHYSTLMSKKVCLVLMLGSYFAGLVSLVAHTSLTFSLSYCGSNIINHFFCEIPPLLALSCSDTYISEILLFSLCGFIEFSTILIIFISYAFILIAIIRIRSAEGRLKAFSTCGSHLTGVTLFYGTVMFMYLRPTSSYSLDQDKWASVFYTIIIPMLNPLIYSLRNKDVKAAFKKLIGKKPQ
# Summary of the method: as §1
# [4] = target: T4, Or10j5 (Mus musculus) (UniProt Q62007)
# T4 sequence (whole entry): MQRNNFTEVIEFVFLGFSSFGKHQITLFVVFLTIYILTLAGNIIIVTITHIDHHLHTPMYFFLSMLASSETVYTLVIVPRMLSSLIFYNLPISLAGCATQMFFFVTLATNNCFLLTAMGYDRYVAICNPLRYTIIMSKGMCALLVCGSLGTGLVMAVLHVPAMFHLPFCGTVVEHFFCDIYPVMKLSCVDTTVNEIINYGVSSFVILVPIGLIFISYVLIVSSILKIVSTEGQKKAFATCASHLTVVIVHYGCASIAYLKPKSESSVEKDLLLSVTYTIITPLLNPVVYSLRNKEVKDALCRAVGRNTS
# Summary of the method: as §1
# [5] = target: T5, Or5an6 (Mus musculus) (UniProt Q8VFV4)
# T5 sequence (whole entry): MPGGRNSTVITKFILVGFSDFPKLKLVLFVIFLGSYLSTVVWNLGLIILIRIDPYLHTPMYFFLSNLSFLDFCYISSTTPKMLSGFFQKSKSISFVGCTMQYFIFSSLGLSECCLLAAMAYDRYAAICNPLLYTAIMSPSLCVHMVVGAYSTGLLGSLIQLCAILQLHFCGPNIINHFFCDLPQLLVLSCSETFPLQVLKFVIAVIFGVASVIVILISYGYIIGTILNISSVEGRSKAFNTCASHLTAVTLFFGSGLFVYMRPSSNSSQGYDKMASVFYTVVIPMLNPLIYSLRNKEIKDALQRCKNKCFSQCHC
# Summary of the method: as §1
SMILES,odorant receptor agonist call [1],odorant receptor agonist call [2],odorant receptor agonist call [3],odorant receptor agonist call [4],odorant receptor agonist call [5]
CCCCCC1=C(C)CCC1=O,inactive,inactive,inactive,–,–
CCCCCCCCCC=CC=O,inactive,–,inactive,–,–
CCCCCCCCCS,inactive,inactive,inactive,–,–
CCCCCCCCCCO,inactive,inactive,inactive,–,–
C=CCOC(=O)CCCCCC,inactive,inactive,inactive,–,–
COc1cc(C(=O)O)ccc1O,inactive,inactive,inactive,–,–
O=C1Cc2ccccc2O1,inactive,active,inactive,–,–
c1ccccc1,inactive,inactive,inactive,–,–
CC(C)=CCCC(C)CCO (centres undefined),inactive,inactive,inactive,–,–
CCCC(C)=O,–,inactive,inactive,inactive,–
CC1CC=CCCCCCCCCCC(=O)C1 (centres undefined),inactive,–,inactive,–,active
CCCCCOC(=O)CCCCC,inactive,active,inactive,–,–
O=C([O-])CCCCCCC(=O)[O-].[H+].[H+],inactive,–,inactive,inactive,–
CCCCCCCC(C)=O,inactive,inactive,inactive,–,–
CCCCC(=O)CC,inactive,inactive,inactive,–,–
